Tests used:
[1] = Antiproliferative activity against human TY82 cells; type: functional, cell-based
[2] = molecular target: Bromodomain-containing protein 4 (Homo sapiens, UniProt O60885); experiment: Inhibition of BRD4 BD1-BD2 (unknown origin) using tetraacetylated histone peptide as substrate after 2 hrs by alphascreen assay
THP-1 = experiment: Antiproliferative activity against human THP1 cells; type: functional, cell-based
[3] = Volume of distribution at steady state in rat at 2 mg/kg, iv; type: ADME, organism-based; conditions: in vivo, read-out: Vdss
Outline: (§1)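 Rat pharmacokinetics after a single intravenous dose of 2 mg/kg or oral doses of 5 mg/kg and 20 mg/kg. Reported parameters are Tmax, Cmax, T1/2, AUCt, AUC∞, CL, Vss and F(%). CL, Vss and F come from the intravenous/oral 2 and 5 mg/kg arms.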

[4] = Half life in rat at 2 mg/kg, iv; type: ADME, organism-based; conditions: in vivo
Outline: (§2)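 Rat pharmacokinetics with single intravenous (2 mg/kg) or oral (5 or 20 mg/kg) dosing. Terminal half-life is reported in hours.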

[5] = AUCt in rat at 5 mg/kg, po; type: ADME, organism-based; conditions: in vivo
Outline: (§3)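 Rat pharmacokinetics with single dosing, either intravenous at 2 mg/kg or oral at 5 or 20 mg/kg. AUC is reported both to the last time point (AUCt) and extrapolated to infinity, in ug.hr/mL.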

Rattus norvegicus [6] = experiment: Half life in rat at 5 mg/kg, po; type: ADME, organism-based; conditions: in vivo; outline: as §2
Rattus norvegicus [7] = experiment: AUCinfinity in rat at 5 mg/kg, po; type: ADME, organism-based; parameters: dose 5 mg/kg, time infinity, route oral; conditions: in vivo; outline: as §3
[8] = AUCinfinity in rat at 2 mg/kg, iv; type: ADME, organism-based; parameters: dose 2 mg/kg, time infinity, route intravenous; conditions: in vivo; outline: as §3
[9] = Clearance in rat at 2 mg/kg, iv; type: ADME, organism-based; conditions: in vivo
[10] = Stability in mouse liver microsomes assessed as parent compound remaining after 30 mins; type: ADME, microsome; conditions: read-out: Stability
Outline: (§4)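 Incubated in vitro with mouse, rat or human liver microsomes for 30 minutes. Result expressed as percent of parent compound remaining.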

Rattus norvegicus [11] = experiment: Cmax in rat at 5 mg/kg, po; type: ADME, organism-based; parameters: dose 5 mg/kg, route oral; conditions: in vivo
Outline: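 Peak plasma level after single oral dosing in rat at 5 or 20 mg/kg. Cmax is given in mg/mL as printed, with Tmax in hours.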

[12] = Stability in rat liver microsomes assessed as parent compound remaining after 30 mins; type: ADME, microsome; conditions: read-out: Stability; outline: as §4
[13] = AUCt in rat at 2 mg/kg, iv; type: ADME, organism-based; conditions: in vivo; outline: as §3
Rattus norvegicus [14] = experiment: Tmax in rat at 5 mg/kg, po; type: ADME, organism-based; conditions: in vivo; outline: as §1
[15] = Stability in human liver microsomes assessed as parent compound remaining after 30 mins; type: ADME, microsome; conditions: read-out: Stability; outline: as §4
[16] = Oral bioavailability in rat at 5 mg/kg; type: ADME, organism-based; conditions: in vivo; outline: as §1

Row | SMILES | IC50 [2] [nM] | IC50 [1] [nM] | further results
1 | Cc1nnc2c(Nc3cccc(CN)c3)nc3ccccc3n12 | 350 | > 10000 | –
2 | CC(=O)NCc1cccc(Nc2nc3ccccc3n3c(C)nnc23)c1 | 530 | > 10000 | –
3 | CC(C)(C)OC(=O)NCc1cccc(Nc2nc3ccccc3n3c(C(F)(F)F)nnc23)c1 | > 10000 | – | –
4 | CCOC(=O)NCc1cccc(Nc2nc3ccccc3n3c(C)nnc23)c1 | 160 | > 10000 | IC50 (THP-1): > 10000 nM
5 | Cc1sc2c(c1C)C(c1ccc(Cl)cc1)=N[C@@H](CC(=O)Nc1ccc(O)cc1)c1nnc(C)n1-2 [BIRABRESIB] | – | 67 | IC50 (THP-1): 33 nM
6 | CCNC(=O)C[C@@H]1N=C(c2ccc(Cl)cc2)c2cc(OC)ccc2-n2c(C)nnc21 [MOLIBRESIB] | – | 390 | IC50 (THP-1): 290 nM
7 | CCC(=O)NCc1cccc(Nc2nc3ccccc3n3c(C)nnc23)c1 | 200 | 7600 | –
8 | Cc1nnc2c(Nc3ccc(CNC(=O)OC(C)(C)C)cc3)nc3ccccc3n12 | 2700 | > 10000 | –
9 | CC(C)(C)OC(=O)NCc1cccc(Nc2nc3ccccc3n3c(-c4ccccc4)nnc23)c1 | > 10000 | – | –
10 | CC(C)(C)OC(=O)NCc1cccc(Nc2nc3ccccc3n3cnnc23)c1 | > 10000 | – | –
11 | CCc1nnc2c(Nc3cccc(CNC(=O)OC(C)(C)C)c3)nc3ccccc3n12 | > 10000 | – | –
12 | Cc1nnc2c(Nc3cccc(CNC(=O)OC(C)(C)C)c3)nc3ccccc3n12 | 17 to 68 | 2500 to 7100 | Vd [3]: 0.46 L/kg; half-life [4]: 0.72 h; AUC(0-t) [5]: 2110 ng·h/mL; t1/2 (Rattus norvegicus [6]): 3.69 h; AUC (Rattus norvegicus [7]): 2390 ng·h/mL; AUC(0-inf) [8]: 4020 ng·h/mL; IC50 (THP-1): 3400 nM; clearance [9]: 8.33 mL/min/kg; remaining at 0.5 h [10]: 0.12%; Cmax (Rattus norvegicus [11]): 340 ng/mL; remaining at 0.5 h [12]: 0.19%; AUC(0-t) [13]: 4020 ng·h/mL; Tmax (Rattus norvegicus [14]): 3.42 h; remaining at 0.5 h [15]: 27%; bioavailability [16]: 20.9%

Now from value to molecule, other results behind:

Row | IC50 [2] [nM] | SMILES | IC50 [1] [nM] | further results
13 | 640 | Cc1nnc2c(Nc3cccc(CNC(=O)c4ccccc4)c3)nc3ccccc3n12 | 8600 | –
14 | 120 | Cc1nnc2c(Nc3cccc(NC(=O)OC(C)(C)C)c3)nc3ccccc3n12 | > 10000 | –
15 | 6400 | Cc1nnc2c(Nc3ccc(NC(=O)OC(C)(C)C)cc3)nc3ccccc3n12 | > 10000 | –
16 | 97 | Cc1nnc2c(Nc3cccc(CNC(=O)C(C)(C)C)c3)nc3ccccc3n12 | > 10000 | –
17 | 1500 | Cc1nnc2c(Nc3cccc(CNC(=O)OC(C)(C)C)c3)nccn12 | > 10000 | –
